Reference: ChEMBL document CHEMBL1137973, “Anthranilate 4H-oxazol-5-ones: novel small molecule antibacterial acyl carrier protein synthase (AcpS) inhibitors” (Bioorg Med Chem Lett, 2004)
Converted amounts (≈) assume the structure as drawn.

What was measured:
Enterococcus faecalis = experiment: Minimum inhibitory concentration required against Enterococcus faecalis VRE strain was determined; format: functional
In short: (§1)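 MICs against aerobic bacteria were determined by broth microdilution as recommended by NCCLS. Each compound was tested once against each strain. Standard error per run is 1 dilution.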

[1] = Minimum inhibitory concentration required against […] faecalis ATCC strain was determined; format: functional; details: Enterococcus faecalis; in short: as §1
Bacillus subtilis = experiment: Minimum inhibitory concentration required against Bacillus subtilis was determined; format: functional; in short: as §1
[2] = molecular target: T1, Holo-[acyl-carrier-protein] synthase (Bacillus subtilis (strain 168), UniProt P96618); experiment: In vitro inhibitory activity against Holo-[acyl-carrier-protein] synthase was determined using Bacillus subtilis GST-Acp-HTRFassay
T1 sequence (P96618 whole entry): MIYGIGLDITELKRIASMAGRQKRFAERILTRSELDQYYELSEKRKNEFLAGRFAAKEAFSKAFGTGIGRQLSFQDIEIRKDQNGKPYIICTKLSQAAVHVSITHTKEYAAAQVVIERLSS
In short: (§2)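 B. subtilis AcpS at 15 ng/mL was incubated with biotin-CoA and GST-ACP as acceptor. Buffer was 50 mM Tris·HCl pH 8.0 with 7.5 mM MgCl2, 3.75 mM DTT, 0.0375% Tween-20 and BSA. The reaction ran 3 h at room temperature. It was stopped with EDTA/KF containing europium cryptate anti-GST antibody plus streptavidin–allophycocyanin, and read by HTRF. Standard error per run is 10%.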

Streptococcus pneumoniae = experiment: Minimum inhibitory concentration required against Streptococcus pneumoniae; format: functional; in short: as §1
[3] = molecular target: T1, Holo-[acyl-carrier-protein] synthase; experiment: In vitro inhibitory activity against acyl carrier protein synthase (AcpS) in Bacillus subtilis GST-Acp-HTRFassay; in short: as §2

MIC (Enterococcus faecalis) [µM]	MIC [1] [µM]	MIC (Bacillus subtilis) [µM]	IC50 [2] [nM]	MIC (Streptococcus pneumoniae) [µM]	IC50 [3] [nM]	SMILES
25 (≈ 11.8 µg/mL)	25 (≈ 11.8 µg/mL)	50 (≈ 23.7 µg/mL)	1500	12.5 (≈ 5.91 µg/mL)	–	O=C(O)c1cc(Br)ccc1/N=C/c1nc(-c2ccc(C(F)(F)F)c(F)c2)oc1O
50 (≈ 21.4 µg/mL)	50 (≈ 21.4 µg/mL)	50 (≈ 21.4 µg/mL)	1100	12.5 (≈ 5.36 µg/mL)	–	O=C(O)c1cc(Cl)ccc1/N=C/c1nc(-c2ccc(C(F)(F)F)c(F)c2)oc1O
200 (≈ 78.9 µg/mL)	100 (≈ 39.4 µg/mL)	200 (≈ 78.9 µg/mL)	1900	100 (≈ 39.4 µg/mL)	–	O=C(O)c1cc(F)ccc1/N=C/c1nc(-c2ccc(C(F)(F)F)cc2)oc1O
> 200	> 200	> 200	130	200 (≈ 90.3 µg/mL)	–	CC(=O)Nc1ccc(/N=C/c2nc(-c3ccc(C(F)(F)F)c(F)c3)oc2O)c(C(=O)O)c1
100 (≈ 39 µg/mL)	> 200	100 (≈ 39 µg/mL)	830	100 (≈ 39 µg/mL)	–	Cc1ccc(/N=C/c2nc(-c3ccc(C(F)(F)F)cc3)oc2O)c(C(=O)O)c1
50 (≈ 23.4 µg/mL)	25 (≈ 11.7 µg/mL)	200 (≈ 93.7 µg/mL)	1300	12.5 (≈ 5.86 µg/mL)	–	O=C(O)c1cc(I)ccc1/N=C/c1nc(-c2ccc(Cl)cc2)oc1O
–	> 200	> 200	> 20000	–	–	O=C(O)c1cc(Br)c(Cl)cc1/N=C/c1nc(-c2ccc(Cl)cc2)oc1O
100 (≈ 40.6 µg/mL)	200 (≈ 81.3 µg/mL)	25 (≈ 10.2 µg/mL)	–	25 (≈ 10.2 µg/mL)	4400	Cc1ccc(/N=C/c2nc(-c3cccc(OC(F)(F)F)c3)oc2O)c(C(=O)O)c1
> 200	> 200	> 200	15000	> 200	–	O=C(O)c1ccccc1/N=C/c1nc(-c2ccc(Cl)cc2)oc1O
25 (≈ 11.8 µg/mL)	50 (≈ 23.6 µg/mL)	25 (≈ 11.8 µg/mL)	15000	12.5 (≈ 5.89 µg/mL)	–	O=C(O)c1cc(Br)ccc1/N=C/c1nc(-c2cccc(OC(F)(F)F)c2)oc1O
–	> 200	> 200	> 20000	–	–	COc1ccc(-c2nc(/C=N/c3ccc(F)cc3C(=O)O)c(O)o2)cc1
50 (≈ 21.3 µg/mL)	100 (≈ 42.7 µg/mL)	50 (≈ 21.3 µg/mL)	20000	25 (≈ 10.7 µg/mL)	–	O=C(O)c1cc(Cl)ccc1/N=C/c1nc(-c2cccc(OC(F)(F)F)c2)oc1O
–	–	–	> 20000	–	–	O=C(O)c1ccccc1/N=C/c1nc(-c2ccccc2)oc1O
100 (≈ 40.8 µg/mL)	100 (≈ 40.8 µg/mL)	25 (≈ 10.2 µg/mL)	270	25 (≈ 10.2 µg/mL)	–	Cc1ccc(/N=C/c2nc(-c3ccc(C(F)(F)F)c(F)c3)oc2O)c(C(=O)O)c1
100 (≈ 36.1 µg/mL)	100 (≈ 36.1 µg/mL)	> 200	2100	200 (≈ 72.1 µg/mL)	–	O=C(O)c1cc(F)ccc1/N=C/c1nc(-c2ccc(Cl)cc2)oc1O
200 (≈ 84.3 µg/mL)	100 (≈ 42.2 µg/mL)	> 200	3400	100 (≈ 42.2 µg/mL)	–	O=C(O)c1cc(Br)ccc1/N=C/c1nc(-c2ccc(Cl)cc2)oc1O
50 (≈ 24.5 µg/mL)	100 (≈ 49 µg/mL)	> 200	2000	100 (≈ 49 µg/mL)	–	O=C(O)c1cc(Br)c(Cl)cc1/N=C/c1nc(-c2ccc(C(F)(F)F)cc2)oc1O
